In ChEMBL document CHEMBL1139352, “Synthesis and evaluation of novel inhibitors of Pim-1 and Pim-2 protein kinases” (J Med Chem, 2009):

What was measured:
[1] = molecular target: RAC-gamma serine/threonine-protein kinase (Homo sapiens) (UniProt Q9Y243); experiment: Inhibition of AKT3 at 5 uM
[2] = molecular target: Tyrosine-protein kinase ABL1 (Homo sapiens) (UniProt P00519); experiment: Inhibition of ABL at 5 uM
Mus musculus [3] = experiment: Toxicity in Swiss Webster mouse assessed as phosphate level at 3 mg/kg, ip daily for 7 days measured after 7 days; type: organism-based; parameters: dose 3 mg/kg, route intraperitoneal; conditions: in vivo, 168 h
[4] = molecular target: Serine/threonine-protein kinase pim-2 (Homo sapiens, UniProt Q9P1W9); experiment: Inhibition of PIM2 at 5 uM
Chain of Serine/threonine-protein kinase pim-2 (Q9P1W9 whole entry, looked up): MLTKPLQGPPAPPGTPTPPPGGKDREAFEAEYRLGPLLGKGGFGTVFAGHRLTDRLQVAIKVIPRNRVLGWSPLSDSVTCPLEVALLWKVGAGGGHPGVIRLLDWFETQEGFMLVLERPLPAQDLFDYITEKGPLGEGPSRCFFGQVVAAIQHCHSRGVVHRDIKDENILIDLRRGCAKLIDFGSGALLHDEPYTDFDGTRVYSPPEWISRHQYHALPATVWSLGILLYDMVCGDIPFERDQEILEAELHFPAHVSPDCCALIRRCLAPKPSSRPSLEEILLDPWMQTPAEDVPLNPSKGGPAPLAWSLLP

Mus musculus [5] = experiment: Toxicity in Swiss Webster mouse assessed as alkaline phosphatase level at 10 mg/kg, ip daily for 7 days measured after 7 days; type: organism-based; parameters: dose 10 mg/kg, route intraperitoneal; conditions: in vivo, 168 h
Mus musculus [6] = experiment: Toxicity in Swiss Webster mouse assessed as alkaline phosphatase level at 3 mg/kg, ip daily for 7 days measured after 7 days; type: organism-based; parameters: dose 3 mg/kg, route intraperitoneal; conditions: in vivo, 168 h
[7] = molecular target: Proto-oncogene tyrosine-protein kinase Src (Homo sapiens) (UniProt P12931); experiment: Inhibition of SRC at 5 uM
Mus musculus [8] = experiment: Toxicity in Swiss Webster mouse assessed as amylase level at 10 mg/kg, ip daily for 7 days measured after 7 days; type: organism-based; parameters: dose 10 mg/kg, route intraperitoneal; conditions: in vivo, 168 h
[9] = molecular target: MAP kinase-activated protein kinase 5 (Homo sapiens) (UniProt Q8IW41); experiment: Inhibition of PRAK at 5 uM
Chain of MAP kinase-activated protein kinase 5 (Homo sapiens) (Q8IW41 whole entry): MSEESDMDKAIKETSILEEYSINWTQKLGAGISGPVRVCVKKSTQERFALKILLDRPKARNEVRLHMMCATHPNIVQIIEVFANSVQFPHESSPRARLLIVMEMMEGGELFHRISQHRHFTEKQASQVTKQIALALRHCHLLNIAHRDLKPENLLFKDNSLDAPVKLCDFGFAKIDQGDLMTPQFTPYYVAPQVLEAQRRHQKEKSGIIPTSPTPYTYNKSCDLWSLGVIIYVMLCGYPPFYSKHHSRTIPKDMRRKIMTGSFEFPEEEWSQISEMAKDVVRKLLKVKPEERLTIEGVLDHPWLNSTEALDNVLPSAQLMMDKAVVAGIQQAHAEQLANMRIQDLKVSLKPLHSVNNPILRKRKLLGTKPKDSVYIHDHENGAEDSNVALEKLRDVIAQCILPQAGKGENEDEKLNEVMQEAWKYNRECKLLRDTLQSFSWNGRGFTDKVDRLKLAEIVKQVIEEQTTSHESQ

Mus musculus [10] = experiment: Toxicity in Swiss Webster mouse assessed as phosphate level at 50 mg/kg, ip daily for 7 days measured after 7 days; type: organism-based; parameters: dose 50 mg/kg, route intraperitoneal; conditions: in vivo, 168 h
Mus musculus [11] = experiment: Toxicity in Swiss Webster mouse assessed as K+ level at 50 mg/kg, ip daily for 7 days measured after 7 days; type: organism-based; parameters: dose 50 mg/kg, route intraperitoneal; conditions: in vivo, 168 h
[12] = tested on: Receptor-type tyrosine-protein kinase FLT3 (Homo sapiens), P36888 [D835Y]; experiment: Inhibition of FLT3(D835Y) at 5 uM
[13] = molecular target: Dual specificity tyrosine-phosphorylation-regulated kinase 1A (Homo sapiens) (UniProt Q13627); experiment: Inhibition of DYRK1alpha at 5 uM
[14] = molecular target: Vascular endothelial growth factor receptor 2 (Homo sapiens) (UniProt P35968); experiment: Inhibition of KDR at 5 uM
Mus musculus [15] = experiment: Toxicity in Swiss Webster mouse assessed as hemoglobin level at 3 mg/kg, ip daily for 7 days measured after 7 days; type: organism-based; parameters: dose 3 mg/kg, route intraperitoneal
[16] = Inhibition of PKGalpha at 5 uM
Mus musculus [17] = experiment: Toxicity in Swiss Webster mouse assessed as lymphocyte count at 50 mg/kg, ip daily for 7 days measured after 7 days; type: organism-based; parameters: dose 50 mg/kg, route intraperitoneal; conditions: in vivo, 168 h
Mus musculus [18] = experiment: Toxicity in Swiss Webster mouse assessed as K+ level at 3 mg/kg, ip daily for 7 days measured after 7 days; type: organism-based; parameters: dose 3 mg/kg, route intraperitoneal; conditions: in vivo, 168 h
Mus musculus [19] = experiment: Toxicity in Swiss Webster mouse assessed as granulocyte count at 50 mg/kg, ip daily for 7 days measured after 7 days; type: organism-based; parameters: dose 50 mg/kg, route intraperitoneal; conditions: in vivo, 168 h
Mus musculus [20] = experiment: Toxicity in Swiss Webster mouse assessed as Na+ level at 50 mg/kg, ip daily for 7 days measured after 7 days; type: organism-based; parameters: dose 50 mg/kg, route intraperitoneal; conditions: in vivo, 168 h
[21] = molecular target: Glycogen synthase kinase-3 beta (Homo sapiens) (UniProt P49841); experiment: Inhibition of GSK3-beta at 5 uM
Mus musculus [22] = experiment: Toxicity in Swiss Webster mouse assessed as K+ level at 10 mg/kg, ip daily for 7 days measured after 7 days; type: organism-based; parameters: dose 10 mg/kg, route intraperitoneal; conditions: in vivo, 168 h
Mus musculus [23] = experiment: Toxicity in Swiss Webster mouse assessed as lymphocyte count at 3 mg/kg, ip daily for 7 days measured after 7 days; type: organism-based; parameters: dose 3 mg/kg, route intraperitoneal; conditions: in vivo, 168 h
Mus musculus [24] = experiment: Toxicity in Swiss Webster mouse assessed as alanine aminotransferase level at 50 mg/kg, ip daily for 7 days measured after 7 days; type: organism-based; parameters: dose 50 mg/kg, route intraperitoneal; conditions: in vivo, 168 h
[25] = molecular target: Cyclin-dependent kinase 2 (Homo sapiens) (UniProt P24941); experiment: Inhibition of CDK2 at 5 uM
[26] = molecular target: Tyrosine-protein kinase Fyn (Homo sapiens) (UniProt P06241); experiment: Inhibition of FYN at 5 uM
Chain of Tyrosine-protein kinase Fyn (Homo sapiens) (P06241 2-537 limits assumed): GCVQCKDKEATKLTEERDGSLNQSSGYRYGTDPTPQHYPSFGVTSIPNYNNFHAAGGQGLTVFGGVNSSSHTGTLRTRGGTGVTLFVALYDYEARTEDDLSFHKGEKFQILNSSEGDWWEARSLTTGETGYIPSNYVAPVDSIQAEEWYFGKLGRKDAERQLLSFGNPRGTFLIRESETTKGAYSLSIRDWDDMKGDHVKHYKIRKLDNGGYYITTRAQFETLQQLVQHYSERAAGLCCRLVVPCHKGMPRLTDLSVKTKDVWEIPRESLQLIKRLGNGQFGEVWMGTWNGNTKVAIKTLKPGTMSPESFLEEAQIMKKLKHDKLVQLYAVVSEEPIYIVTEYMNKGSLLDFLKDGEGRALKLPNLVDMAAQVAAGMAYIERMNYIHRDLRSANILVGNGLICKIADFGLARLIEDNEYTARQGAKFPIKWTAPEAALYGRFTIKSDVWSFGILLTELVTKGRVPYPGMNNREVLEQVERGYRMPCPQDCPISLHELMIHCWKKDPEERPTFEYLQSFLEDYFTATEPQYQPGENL

Mus musculus [27] = experiment: Toxicity in Swiss Webster mouse assessed as monocyte count at 10 mg/kg, ip daily for 7 days measured after 7 days; type: organism-based; parameters: dose 10 mg/kg, route intraperitoneal; conditions: in vivo, 168 h
[28] = molecular target: Insulin-like growth factor 1 receptor (Homo sapiens) (UniProt P08069); experiment: Inhibition of IGF1R at 5 uM
Mus musculus [29] = experiment: Toxicity in Swiss Webster mouse assessed as alkaline phosphatase level at 50 mg/kg, ip daily for 7 days measured after 7 days; type: organism-based; parameters: dose 50 mg/kg, route intraperitoneal; conditions: in vivo, 168 h
[30] = molecular target: Protein kinase C zeta type (Homo sapiens) (UniProt Q05513); experiment: Inhibition of PKCzeta at 5 uM
Mus musculus [31] = experiment: Toxicity in Swiss Webster mouse assessed as alanine aminotransferase level at 10 mg/kg, ip daily for 7 days measured after 7 days; type: organism-based; parameters: dose 10 mg/kg, route intraperitoneal; conditions: in vivo, 168 h
Mus musculus [32] = experiment: Toxicity in Swiss Webster mouse assessed as monocyte count at 50 mg/kg, ip daily for 7 days measured after 7 days; type: organism-based; parameters: dose 50 mg/kg, route intraperitoneal; conditions: in vivo, 168 h
[33] = molecular target: RAC-beta serine/threonine-protein kinase (Homo sapiens) (UniProt P31751); experiment: Inhibition of AKT2 at 5 uM
Chain of RAC-beta serine/threonine-protein kinase (Homo sapiens) (P31751 whole entry): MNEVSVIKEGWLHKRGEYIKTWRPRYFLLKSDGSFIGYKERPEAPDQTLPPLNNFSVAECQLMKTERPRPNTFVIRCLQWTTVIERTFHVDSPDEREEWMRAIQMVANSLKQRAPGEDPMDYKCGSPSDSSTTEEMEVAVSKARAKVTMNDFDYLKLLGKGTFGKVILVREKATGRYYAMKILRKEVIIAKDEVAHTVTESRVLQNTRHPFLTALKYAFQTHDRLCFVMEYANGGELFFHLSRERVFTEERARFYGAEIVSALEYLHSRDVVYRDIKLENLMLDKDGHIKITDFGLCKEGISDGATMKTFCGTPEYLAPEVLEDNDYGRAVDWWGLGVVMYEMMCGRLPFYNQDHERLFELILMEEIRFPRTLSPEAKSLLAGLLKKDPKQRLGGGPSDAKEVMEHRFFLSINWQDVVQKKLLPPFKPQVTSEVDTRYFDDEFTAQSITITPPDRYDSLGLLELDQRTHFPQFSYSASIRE

Mus musculus [34] = experiment: Toxicity in Swiss Webster mouse assessed as blood urea nitrogen level at 3 mg/kg, ip daily for 7 days measured after 7 days; type: organism-based; parameters: dose 3 mg/kg, route intraperitoneal; conditions: in vivo, 168 h
[35] = molecular target: Hepatocyte growth factor receptor (Homo sapiens) (UniProt P08581); experiment: Inhibition of MET at 5 uM
Mus musculus [36] = experiment: Toxicity in Swiss Webster mouse assessed as hemoglobin level at 10 mg/kg, ip daily for 7 days measured after 7 days; type: organism-based; parameters: dose 10 mg/kg, route intraperitoneal; conditions: in vivo, 168 h
[37] = molecular target: Ribosomal protein S6 kinase beta-1 (Homo sapiens) (UniProt P23443); experiment: Inhibition of p70S6K at 5 uM
Mus musculus [38] = experiment: Toxicity in Swiss Webster mouse assessed as white blood cell count at 50 mg/kg, ip daily for 7 days measured after 7 days; type: organism-based; parameters: dose 50 mg/kg, route intraperitoneal; conditions: in vivo, 168 h
How it was run: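 Six-week-old female Swiss Webster mice (about 25 g) received intraperitoneal injections daily for 7 days. Doses were 3, 10 or 50 mg/kg, with a vehicle group (30% PEG-400, 5% Tween-80, 65% DMSO). Values are reported as ranges per group.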

[39] = molecular target: Serine/threonine-protein kinase Chk2 (Homo sapiens) (UniProt O96017); experiment: Inhibition of CHK2 at 5 uM
Chain of Serine/threonine-protein kinase Chk2 (Homo sapiens) (O96017 whole entry): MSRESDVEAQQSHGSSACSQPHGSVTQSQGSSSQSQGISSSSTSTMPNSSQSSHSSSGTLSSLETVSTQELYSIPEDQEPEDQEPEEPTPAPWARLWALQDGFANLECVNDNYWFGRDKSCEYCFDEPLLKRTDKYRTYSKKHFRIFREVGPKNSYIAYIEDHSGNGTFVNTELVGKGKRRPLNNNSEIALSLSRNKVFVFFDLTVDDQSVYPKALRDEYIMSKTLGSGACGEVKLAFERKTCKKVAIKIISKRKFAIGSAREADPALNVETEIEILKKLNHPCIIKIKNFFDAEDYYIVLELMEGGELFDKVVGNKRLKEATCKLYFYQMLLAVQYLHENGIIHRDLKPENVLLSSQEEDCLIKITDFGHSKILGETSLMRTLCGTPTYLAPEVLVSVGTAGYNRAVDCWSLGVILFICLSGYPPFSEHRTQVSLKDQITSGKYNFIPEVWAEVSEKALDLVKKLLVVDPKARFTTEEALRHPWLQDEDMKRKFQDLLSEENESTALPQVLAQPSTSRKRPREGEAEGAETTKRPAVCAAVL

[40] = molecular target: Serine/threonine-protein kinase Sgk1 (Homo sapiens) (UniProt O00141); experiment: Inhibition of SGK1 at 5 uM
[41] = molecular target: Serine/threonine-protein kinase PLK1 (Homo sapiens) (UniProt P53350); experiment: Inhibition of PLK1 at 5 uM
Chain of Serine/threonine-protein kinase PLK1 (Homo sapiens) (P53350 whole entry): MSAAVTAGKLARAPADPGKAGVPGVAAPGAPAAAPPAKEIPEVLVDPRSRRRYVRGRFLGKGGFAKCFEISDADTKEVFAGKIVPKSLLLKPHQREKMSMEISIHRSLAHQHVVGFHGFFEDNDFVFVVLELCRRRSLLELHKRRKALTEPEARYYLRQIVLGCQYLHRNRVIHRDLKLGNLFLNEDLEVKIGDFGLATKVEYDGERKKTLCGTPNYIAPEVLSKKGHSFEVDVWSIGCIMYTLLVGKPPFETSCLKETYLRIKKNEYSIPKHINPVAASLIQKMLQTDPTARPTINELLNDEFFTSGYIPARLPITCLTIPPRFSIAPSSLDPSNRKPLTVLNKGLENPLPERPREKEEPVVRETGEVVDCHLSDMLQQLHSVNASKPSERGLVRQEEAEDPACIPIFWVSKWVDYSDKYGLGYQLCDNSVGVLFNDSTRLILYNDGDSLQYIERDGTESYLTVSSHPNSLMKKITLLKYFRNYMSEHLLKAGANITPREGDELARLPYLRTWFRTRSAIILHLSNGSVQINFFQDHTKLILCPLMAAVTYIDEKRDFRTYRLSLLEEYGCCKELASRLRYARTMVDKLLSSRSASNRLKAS

[42] = Inhibition of CAMK2 at 5 uM
[43] = molecular target: Serine/threonine-protein kinase PAK 2 (Homo sapiens) (UniProt Q13177); experiment: Inhibition of PAK2 at 5 uM
Chain of Serine/threonine-protein kinase PAK 2 (Homo sapiens) (Q13177 whole entry): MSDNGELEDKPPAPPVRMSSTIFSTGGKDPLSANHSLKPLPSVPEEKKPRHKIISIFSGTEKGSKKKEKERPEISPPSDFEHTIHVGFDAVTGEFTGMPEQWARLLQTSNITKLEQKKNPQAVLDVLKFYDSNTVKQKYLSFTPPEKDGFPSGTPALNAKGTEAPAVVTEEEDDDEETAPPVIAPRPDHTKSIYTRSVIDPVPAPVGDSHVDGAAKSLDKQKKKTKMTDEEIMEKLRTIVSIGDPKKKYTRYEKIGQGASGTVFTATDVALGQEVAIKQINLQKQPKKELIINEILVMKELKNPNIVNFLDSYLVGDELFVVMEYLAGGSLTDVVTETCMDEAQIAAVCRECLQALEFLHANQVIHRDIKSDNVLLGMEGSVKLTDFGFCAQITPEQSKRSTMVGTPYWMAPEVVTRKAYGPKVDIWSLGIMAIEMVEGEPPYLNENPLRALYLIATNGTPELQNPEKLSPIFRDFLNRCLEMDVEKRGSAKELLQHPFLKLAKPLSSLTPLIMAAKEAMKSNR

[44] = molecular target: Serine/threonine-protein kinase D2 (Homo sapiens) (UniProt Q9BZL6); experiment: Inhibition of PKD2 at 5 uM
Chain of Serine/threonine-protein kinase D2 (Homo sapiens) (Q9BZL6 whole entry): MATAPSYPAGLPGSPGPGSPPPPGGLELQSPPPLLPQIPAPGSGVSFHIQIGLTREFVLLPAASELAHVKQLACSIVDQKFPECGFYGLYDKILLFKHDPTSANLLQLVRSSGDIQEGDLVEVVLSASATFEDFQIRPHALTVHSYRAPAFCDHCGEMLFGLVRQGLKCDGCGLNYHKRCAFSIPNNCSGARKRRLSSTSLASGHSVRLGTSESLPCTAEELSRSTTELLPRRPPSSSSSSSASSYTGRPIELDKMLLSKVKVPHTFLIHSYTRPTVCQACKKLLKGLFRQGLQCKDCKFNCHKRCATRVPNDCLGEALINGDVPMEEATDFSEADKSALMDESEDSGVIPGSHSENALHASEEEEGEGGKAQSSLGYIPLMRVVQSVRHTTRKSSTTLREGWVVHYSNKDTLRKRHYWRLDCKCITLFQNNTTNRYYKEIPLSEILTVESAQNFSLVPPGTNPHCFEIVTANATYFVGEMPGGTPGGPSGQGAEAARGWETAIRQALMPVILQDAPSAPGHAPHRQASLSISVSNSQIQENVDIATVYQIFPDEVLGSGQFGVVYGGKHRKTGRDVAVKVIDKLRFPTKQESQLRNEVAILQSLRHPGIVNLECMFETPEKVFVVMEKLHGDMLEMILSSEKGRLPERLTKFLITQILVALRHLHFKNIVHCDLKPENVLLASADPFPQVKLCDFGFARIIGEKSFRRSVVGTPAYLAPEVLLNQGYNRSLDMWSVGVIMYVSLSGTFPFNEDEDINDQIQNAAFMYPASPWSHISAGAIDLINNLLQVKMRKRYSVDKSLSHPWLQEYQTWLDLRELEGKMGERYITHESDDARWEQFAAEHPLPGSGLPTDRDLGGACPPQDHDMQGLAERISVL

[45] = molecular target: Serine/threonine-protein kinase 3 (Homo sapiens) (UniProt Q13188); experiment: Inhibition of MST2 at 5 uM
Mus musculus [46] = experiment: Toxicity in Swiss Webster mouse assessed as glucose level at 3 mg/kg, ip daily for 7 days measured after 7 days; type: organism-based; parameters: dose 3 mg/kg, route intraperitoneal; conditions: in vivo, 168 h
Mus musculus [47] = experiment: Toxicity in Swiss Webster mouse assessed as amylase level at 3 mg/kg, ip daily for 7 days measured after 7 days; type: organism-based; parameters: dose 3 mg/kg, route intraperitoneal; conditions: in vivo, 168 h
Mus musculus [48] = experiment: Toxicity in Swiss Webster mouse assessed as albumin level at 3 mg/kg, ip daily for 7 days measured after 7 days; type: organism-based; parameters: dose 3 mg/kg, route intraperitoneal; conditions: in vivo, 168 h

Chain of RAC-gamma serine/threonine-protein kinase (Homo sapiens) (Q9Y243 whole entry): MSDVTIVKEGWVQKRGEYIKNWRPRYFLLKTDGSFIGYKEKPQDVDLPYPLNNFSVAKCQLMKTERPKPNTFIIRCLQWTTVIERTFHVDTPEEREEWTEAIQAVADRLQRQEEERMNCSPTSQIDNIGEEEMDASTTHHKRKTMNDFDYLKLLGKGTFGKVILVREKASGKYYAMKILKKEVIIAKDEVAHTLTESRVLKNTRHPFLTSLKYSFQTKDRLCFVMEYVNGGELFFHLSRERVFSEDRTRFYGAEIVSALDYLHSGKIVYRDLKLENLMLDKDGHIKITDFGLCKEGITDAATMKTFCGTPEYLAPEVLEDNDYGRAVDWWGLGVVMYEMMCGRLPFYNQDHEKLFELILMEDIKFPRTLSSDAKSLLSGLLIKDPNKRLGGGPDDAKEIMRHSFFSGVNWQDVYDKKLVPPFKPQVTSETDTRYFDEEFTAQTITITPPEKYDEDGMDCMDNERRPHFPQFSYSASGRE

## CCCOc1ccc(/C=C2\SC(=O)NC2=O)cc1
[1]
  inhibition: 3%
[2]
  inhibition: 6%
Mus musculus [3]
  Activity: 5.1 mg/dL
[4]
  inhibition: 62%
Mus musculus [5]
  Activity: 85 U/L
Mus musculus [6]
  Activity: 85 U/L
[7]
  inhibition: 4%
Mus musculus [8]
  Activity: 816 U/L
[9]
  inhibition: 4%
Mus musculus [10]
  Activity: 5.5 mg/dL
Mus musculus [11]
  Activity: 6.3 mmol/L
[12]
  inhibition: 9%
[13]
  inhibition: 68%
[14]
  inhibition: -4%
Mus musculus [15]
  Activity: 12.8 g/dL
[16]
  inhibition: 0%
Mus musculus [17]
  Activity: 3.5 ×10⁹ /L
Mus musculus [18]
  Activity: 7.3 mmol/L
Mus musculus [19]
  Activity: 0.08 ×10⁹ /L
Mus musculus [20]
  Activity: 145 mmol/L
[21]
  inhibition: 3%
Mus musculus [22]
  Activity: 7.2 mmol/L
Mus musculus [23]
  Activity: 3.61 ×10⁹ /L
Mus musculus [24]
  Activity: 37 U/L
[25]
  inhibition: -2%
[26]
  inhibition: 0%
Mus musculus [27]
  Activity: 0.08 ×10⁹ /L
[28]
  inhibition: -1%
Mus musculus [29]
  Activity: 80 U/L
[30]
  inhibition: 3%
Mus musculus [31]
  Activity: 44 U/L
Mus musculus [32]
  Activity: 0.04 ×10⁹ /L
[33]
  inhibition: -1%
Mus musculus [34]
  Activity: 17 mg/dL
[35]
  inhibition: -6%
Mus musculus [36]
  Activity: 11.7 g/dL
[37]
  inhibition: 8%
Mus musculus [38]
  Activity: 3.65 ×10⁹ /L
[39]
  inhibition: 4%
[40]
  inhibition: 5%
[41]
  inhibition: 9%
[42]
  inhibition: -1%
[43]
  inhibition: -1%
[44]
  inhibition: -3%
[45]
  inhibition: 1%
Mus musculus [46]
  Activity: 80 mg/dL
Mus musculus [47]
  Activity: 878 U/L
Mus musculus [48]
  Activity: 3.3 g/dL
